Shown are actives, neighbours in structure and some others; about 1.6% of the full set was active somewhere.
MT1-MMP act inh: inhibitors of human MT1-MMP activation; hit rate 0.061% among 360,000; HT1080 RFP-PRO-GFP cells, GFP/RFP ratio fluorescence, overnight; percent of plate control window, DMSO zero; GFP/RFP ratio change, % at 20 µM; AID 651647; P50281;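 active means GFP/RFP ratio change of at least 30% with cell ATP level not reduced by more than half and red fluorescence within 50% of control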
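Assay system: RFP-PRO-GFP reporter HT1080 cells; read-out basis: GFP/RFP fluorescence ratio; benchmarks: DMSO wells and RFP-L50D-GFP cells; doses: 20 µM single dose, 1% DMSO; schedule: overnight cell settling, then overnight compound exposure, 37 °C, 5% CO2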
Tn7 DDE FP: DD(E)-Tn7 binding inhibition, primary FP screen; P02675; FP displacement of FITC-Tn7 peptide from fibrin DD(E); 0% = median of compound wells per plate; inhibition, % at 8.3 µM; hit rate 0.13% among 370,000;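 active means inhibition above the mean of compounds falling within the control limits plus 3 SD of them, cut at about 14% in these data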
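Also added: labelled Tn7 tracer, 0.1 µM; Assay system: human fibrin DD(E) protein; Amount: 2 µM fibrin DD(E); Schedule: 10 min compound pre-incubation, 3 h probe incubation at room temperature; Repeats: one replicate per compound; Read-out basis: percent inhibition; Measured by: fluorescence polarization of the labelled Tn7 tracer.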
DDE Tn6 FP inh: inhibitors of Tn6 peptide binding to human fibrin DD(E); hit rate 0.21% among 370,000; inhibition, % at 8.3 µM; Fibrin DD(E) TRITC-Tn6 fluorescence polarization displacement; P02675;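 active means inhibition above a per-campaign cutoff: mean of compounds within control limits plus 3 SD, cut at about 15% in these data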
ADAM17 inh: inhibits human ADAM17; P78536; recombinant ADAM17, EDANS/DABCYL FRET peptide cleavage; inhibition, % at 6.95 µM; hit rate 0.83% among 370,000; AID 720648;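 active means inhibition above the mean of compounds lying between control limits plus 3 SD, set per campaign, cut at about 8.5% in these data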
ADAM10 inh: ADAM10 inhibition, QFRET primary screen; recombinant ADAM10, EDANS/DABCYL FRET peptide cleavage, 3 h; inhibition, % at 7 µM; hit rate 0.62% among 370,000; AID 720582;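 active means inhibition above a per-campaign cutoff equal to the mean of compounds falling between control-based bounds plus 3 SD, cut at about 20% in these data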
Target sequence (O14672 214-748 limits assumed): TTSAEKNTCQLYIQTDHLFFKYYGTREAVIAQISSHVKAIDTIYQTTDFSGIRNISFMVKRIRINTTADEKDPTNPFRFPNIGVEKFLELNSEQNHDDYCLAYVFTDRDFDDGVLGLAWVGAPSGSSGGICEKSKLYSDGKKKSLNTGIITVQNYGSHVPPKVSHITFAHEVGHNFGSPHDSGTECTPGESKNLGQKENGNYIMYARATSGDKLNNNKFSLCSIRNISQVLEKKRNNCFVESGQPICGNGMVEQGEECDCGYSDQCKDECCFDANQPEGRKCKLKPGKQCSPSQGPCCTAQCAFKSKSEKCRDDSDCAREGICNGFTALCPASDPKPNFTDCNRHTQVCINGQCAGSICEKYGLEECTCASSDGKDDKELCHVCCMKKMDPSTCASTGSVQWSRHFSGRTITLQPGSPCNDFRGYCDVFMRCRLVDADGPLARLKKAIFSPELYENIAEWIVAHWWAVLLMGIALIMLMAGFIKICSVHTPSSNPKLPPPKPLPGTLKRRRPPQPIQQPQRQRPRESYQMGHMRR
ADAM10 ctr: counter-screen for ADAM17 exosite inhibitors: inhibitors of human ADAM10 | AID 743256 | hit rate 47% among 2,900 | inhibition, % at 6.95 µM | recombinant ADAM10, EDANS/DABCYL FRET peptide cleavage, 3 h | shares compounds with ADAM17 inh;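 active means mean inhibition over the triplicate runs exceeds the activity threshold set in the earlier primary screen, cut at about 20% in these data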
ADAM17 confirm: human ADAM17 inhibition, confirmation; inhibition, % at 6.95 µM; hit rate 65% among 2,900; shares compounds with ADAM17 inh; recombinant ADAM17, EDANS/DABCYL QFRET peptide cleavage;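 active means mean inhibition across replicates above the hit cutoff set in the primary screen, cut at about 8.5% in these data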
Hits are given with their value; i = inactive; nt = no result shown.

SMILES	MT1-MMP act inh	Tn7 DDE FP	DDE Tn6 FP inh	ADAM17 inh	ADAM10 inh	ADAM10 ctr	ADAM17 confirm
CCC[C@H]1[C@@H](OC(=O)N2CCCC2)CC[C@@]23CCCN2C(=O)CCC[C@@H]13	nt	i	i	i	i	nt	nt
C[C@@H]1N[C@H]2N(C1=O)c1ccccc1[C@@]21C[C@@H]2C(=O)N[C@](C)(O1)c1nc3ccccc3c(=O)n12	nt	i	i	i	i	nt	nt
Cc1cccc(C2(c3cccc(C)c3)OC(=O)c3ccccc32)c1	nt	i	i	9.6	i	i	15
O=C(CCc1ccc(S(=O)(=O)NC2CCCCC2)cc1)Nc1ccccc1	i	i	i	i	i	nt	nt
O=C(c1ccccc1)C12COc3ccccc3C1ON=C2c1ccccc1 (configuration not stated)	nt	i	i	i	i	nt	nt
O=C(COC(=O)c1ccc(O)cc1O)Nc1cc(-c2ccccc2)nn1-c1ccccc1	i	i	i	8.8	i	24	16
C(=C\c1ccccc1)/CN1CCN(C(c2cccc3ccccc23)c2nnnn2Cc2ccccc2)CC1 (configuration not stated)	i	i	i	12	i	23	9.6
O=C(OCc1ccccc1)[C@H](Cc1ccccc1)NC(=O)[C@@H]1CC=C[C@@H]2CCN(C3CCCCC3)C(=O)[C@@H]21	nt	i	i	i	i	nt	nt
COc1cc(-c2coc3c(C(=O)NCc4cccc(Cl)c4)cccc23)ccc1O	i	i	i	8.6	i	27	13
COC(=O)[C@]12C[C@H](CC(=O)NCc3ccc(OC)c(OC)c3)C(=O)N(Cc3ccco3)C1=C[C@H](C1CCCC1)O[C@@H]2C	nt	i	i	i	i	nt	nt
CCCCSc1nc(C)cc(SCC(=O)N/N=C/c2cccc(OC)c2O)n1	i	i	i	14	i	i	i
Fc1cccc(CCN2C(=S)NC[C@@H]2CC2CCCCC2)c1	i	i	i	11	i	i	i
COc1cccc(-c2nnc(SCC(=O)Nc3ccc(Oc4ccccc4)cc3)n2Cc2ccco2)c1	nt	i	i	9.1	i	26.7	15.9
O=S1(=O)CC(N2CCC(c3ccccc3)CC2)CN1Cc1cn(Cc2ccc(C(F)(F)F)cc2)nn1 (configuration not stated)	nt	i	i	i	i	nt	nt
O=C(CSc1nn(-c2ccccc2)c(=S)s1)Nn1cnnc1	i	i	i	i	i	nt	nt
Cc1nc([N+](=O)[O-])cn1CC(Cl)Cn1cc([N+](=O)[O-])nc1C	nt	i	i	i	i	nt	nt
Cc1ccc(NC(=O)c2ccccc2OCC(=O)Nc2ccccc2F)cc1S(=O)(=O)N(C)C	i	i	i	10.6	i	41.7	24.6
CCCN(CC1CC1)c1c2c(nc3ncnn13)CCCC2	nt	i	i	i	i	nt	nt
CCCCNC(=S)NCc1ccc2c(c1)cc(C)n2C	i	i	i	i	i	nt	nt
CCOC(=O)CC[C@@]1(C(=O)OCC)C[C@@H](CC(=O)NCc2ccc(C)o2)C(=O)N2CCCC=C21	nt	i	i	i	i	nt	nt
CN(C(=O)c1ccccc1OCC(=O)Nc1ccc(Br)cc1)c1ccccc1	nt	i	i	i	i	nt	nt
O=C(Nc1cccc(Cl)c1)c1ccc(OC(=S)N2CCOCC2)cc1	i	i	i	i	i	nt	nt
CN(c1ccc(OCC(=O)OCC(=O)Nc2ccccc2)cc1)S(=O)(=O)c1cccs1	i	i	i	i	i	nt	nt
Cc1noc(C)c1NC(=O)Nc1ccc2c(c1)C(=O)N([C@H](C)CO)C[C@H](C)[C@H](CN(C)C(=O)NC1CCCCC1)OCCCC[C@@H](C)O2	i	i	i	9.8	i	27	i
O=S(=O)(NCCc1ccc(F)cc1)c1cc(C(F)(F)F)ccc1Br	i	i	i	9.9	i	22	11
SMILES	MT1-MMP act inh	Tn7 DDE FP	DDE Tn6 FP inh	ADAM17 inh	ADAM10 inh	ADAM10 ctr	ADAM17 confirm
COC(=O)[C@]12C[C@H](CC(=O)NCC34CC5CC(CC(C5)C3)C4)C(=O)N(CCC3=CCCCC3)C1=C[C@H](C(C)C)O[C@@H]2C1CC1	nt	i	i	i	i	nt	nt
COc1ccccc1NC(=O)C(=O)N/N=C(\C)CC(=O)Nc1ccc(OCc2ccccc2)cc1	i	i	i	i	i	nt	nt
Cc1ccc(CN2C(=O)[C@H]3Cc4c([nH]c5ccccc45)C(C)(C)N3C2=O)cc1	i	i	i	12	i	i	12
CCOC(=O)C1=C(Nc2ccc(Br)cc2)C(=O)N(CC)C1	nt	i	i	i	i	nt	nt
COc1cc2c(c3c1c(=O)c1cccc(F)c1n3C)C=CC(C)(C)O2	nt	i	i	i	i	nt	nt
O=C1c2cccc(OCC(=O)N3CCCc4ccccc43)c2CCN1Cc1ccc(Br)cc1	i	i	i	9.7	i	i	12
CCOC(=O)NCc1ccc(S(=O)(=O)Nc2ccc(C)cc2)cc1	i	i	i	11	i	i	i
CCCCCCCCNC(=O)C1CSCCS(=O)(=O)N1Cc1ccc(F)cc1 (configuration not stated)	nt	i	i	i	i	nt	nt
Cc1cnc(C(=O)N(c2ccc(N3CCOCC3)cc2)C2C(=O)Nc3ccccc3N=C2c2ccc3c(c2)OCO3)cn1 (configuration not stated)	i	i	i	11	i	i	9.8
COC(=O)[C@]12C[C@H](CC(=O)N3CCC(c4ccccc4)CC3)C(=O)N(Cc3ccc4c(c3)OCO4)C1=C[C@H](COCc1ccccc1)O[C@@H]2C	nt	i	i	i	i	nt	nt
CCc1ccc(OCC2c3cc(OC)c(OC)cc3CCN2C(=S)NCCOC)cc1 (configuration not stated)	i	i	i	10	i	39	21
Cc1cc(Cl)ccc1OCC(=O)N1CCCN(C(=O)COc2ccc(Cl)cc2C)CC1	i	i	i	9.5	i	26	14
COc1cccc(CN2C(=O)[C@@H]3Cc4c([nH]c5ccccc45)C(C)(C)N3C2=O)c1	i	i	i	8.7	i	i	14
CCCCN1C(=O)/C(=C/C=C2\SCCN2C)SC1=S	i	i	i	12	i	25	16
N#Cc1c(NC(=O)Cn2nc(C(F)(F)F)c3c2CCCC3)sc2c1CCC2	i	i	i	i	i	nt	nt
Cc1ccc(NC(=O)c2c(C(F)(F)F)nn(C)c2SCc2ccc(Cl)cc2)cc1C	i	i	i	i	i	nt	nt
CC(C)(C)c1ccc(C2(C)NC(=O)N(CC(=O)c3ccc[nH]3)C2=O)cc1 (configuration not stated)	i	i	i	11	i	i	i
COc1cc(NC(=O)Nc2cccc3cccnc23)cc(OC)c1OC	i	i	i	13	i	i	i
Nc1n[nH]c(N)c1N=Nc1ccc(Cl)cc1	i	i	i	11	i	i	i
Cc1cc[n+](-c2[nH]c(=O)sc2/C=N/NC([S-])=Nc2ccccc2)cc1	i	i	i	i	i	nt	nt
COCc1[nH]nc2c1C(c1ccc(F)cc1)N(c1ccc(OC)cc1)C2=O (configuration not stated)	nt	i	i	i	i	nt	nt

Source: PubChem (several laboratories)
